Results as given in ChEMBL document CHEMBL1126645, “Nonsymmetrical bipiperidyls as inhibitors of vesicular acetylcholine storage” (J Med Chem, 1993).

Target: T1, Vesicular acetylcholine transporter (Torpedo californica, UniProt P81721)
T1 sequence (P81721 whole entry): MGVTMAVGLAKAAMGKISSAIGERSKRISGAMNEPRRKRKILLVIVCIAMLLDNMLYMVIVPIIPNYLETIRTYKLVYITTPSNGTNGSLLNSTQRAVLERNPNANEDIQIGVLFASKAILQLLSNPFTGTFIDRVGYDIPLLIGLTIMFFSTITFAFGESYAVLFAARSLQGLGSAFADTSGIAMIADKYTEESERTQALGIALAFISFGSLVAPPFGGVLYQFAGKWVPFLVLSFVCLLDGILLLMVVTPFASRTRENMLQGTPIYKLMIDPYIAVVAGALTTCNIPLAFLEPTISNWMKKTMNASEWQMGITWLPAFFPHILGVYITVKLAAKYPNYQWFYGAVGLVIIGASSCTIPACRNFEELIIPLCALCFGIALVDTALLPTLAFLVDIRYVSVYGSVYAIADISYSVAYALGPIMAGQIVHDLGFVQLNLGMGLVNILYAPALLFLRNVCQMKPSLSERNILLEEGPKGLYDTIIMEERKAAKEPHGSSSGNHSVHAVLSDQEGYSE
Assay: Inhibition of [3H]- vesamicol binding to synaptic vesicles preparation from the electric organ of Torpedo californica
Parameters: species or system Tetronarce californica
How it was run: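 Run without ATP and without acetylcholine. Each drug concentration tested in duplicate, with variation below 5%. Other assay details follow an earlier published protocol.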

Compound | IC50
O=[N+]([O-])c1ccc(N2CC[C@@H](O)[C@H](N3CCC(c4ccccc4)CC3)C2)cc1 | 290 nM
O[C@@H]1CCN(Cc2cccc(F)c2)C[C@H]1N1CCC(c2ccccc2)CC1 | 31 nM
O[C@@H]1CCN(Cc2ccccc2)C[C@H]1N1CCC(c2ccccc2)CC1 | 30 nM
O=C(c1ccccc1)N1CC[C@@H](O)[C@H](N2CCC(c3ccccc3)CC2)C1 | 34 nM
O[C@@H]1CNCC[C@H]1N1CCC(c2ccccc2)CC1 | 5000 nM
O[C@@H]1CCN(Cc2ccc(Br)cc2)C[C@H]1N1CCC(c2ccccc2)CC1 | 25 nM
O[C@@H]1CN(Cc2ccc(Br)cc2)CC[C@H]1N1CCC(c2ccccc2)CC1 | 310 nM
Cc1cccc(CN2CC[C@@H](O)[C@H](N3CCC(c4ccccc4)CC3)C2)c1 | 22 nM
O[C@@H]1CCN(Cc2cccc(I)c2)C[C@H]1N1CCC(c2ccccc2)CC1 | 26 nM
O[C@@H]1CN(Cc2ccccc2Br)CC[C@H]1N1CCC(c2ccccc2)CC1 | 55 nM
O[C@@H]1CCNC[C@H]1N1CCC(c2ccccc2)CC1 | 2900 nM
O[C@@H]1CCN(Cc2ccccc2F)C[C@H]1N1CCC(c2ccccc2)CC1 | 42 nM
O[C@@H]1CCN(Cc2ccc(F)cc2)C[C@H]1N1CCC(c2ccccc2)CC1 | 14 nM
O=C(c1cccc(I)c1)N1CC[C@@H](O)[C@H](N2CCC(c3ccccc3)CC2)C1 | 39 nM
O=C(c1ccccc1)N1CC[C@@H](N2CCC(c3ccccc3)CC2)[C@H](O)C1 | 1900 nM
Cc1ccc(CN2CC[C@@H](O)[C@H](N3CCC(c4ccccc4)CC3)C2)cc1 | 24 nM
Cc1ccccc1CN1CC[C@@H](O)[C@H](N2CCC(c3ccccc3)CC2)C1 | 25 nM
O[C@@H]1CCN(Cc2ccccc2Br)C[C@H]1N1CCC(c2ccccc2)CC1 | 22 nM
O=C(c1ccc(I)cc1)N1CC[C@@H](O)[C@H](N2CCC(c3ccccc3)CC2)C1 | 22 nM
O[C@@H]1CCN(Cc2cccc(Br)c2)C[C@H]1N1CCC(c2ccccc2)CC1 | 21 nM
O=C(c1ccccc1I)N1CC[C@@H](O)[C@H](N2CCC(c3ccccc3)CC2)C1 | 250 nM
O[C@@H]1CN(Cc2ccccc2)CC[C@H]1N1CCC(c2ccccc2)CC1 | 83 nM
